Reference: ChEMBL document CHEMBL5154639, “Anti-schistosomal activities of quinoxaline-containing compounds: From hit identification to lead optimisation” (Eur J Med Chem, 2021)
Active and inactive are the calls of the source.

Columns and labels:
Schistosoma mansoni [1] = test: Antischistosomal activity against adult stage of Schistosoma mansoni assessed as inhibition of oviposition at 0.0024 to 10 uM measured after 72 hrs; format: functional, organism-based; conditions: dose 0.0095-10 µM, in the assay text read “0.0095 to 10 uM” for “0.0024 to 10 uM”
In short: (§1)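 7-week adult worm pairs, 1–3 pairs per well in duplicate, in DMEM with 10% FCS, L-glutamine and antibiotics, incubated 72 h at 37°C, 5% CO2. Concentrations were 0.78–50 µM in 0.5% DMSO, with some titrations at 0.0095–10 or 0.0095–5 µM. Controls were 0.5% DMSO and praziquantel 10 µM. Motility was measured by digital image analysis, and eggs were collected, formalin-fixed and counted.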

Schistosoma japonicum [2] = test: Antischistosomal activity against adult stage of Schistosoma japonicum assessed as inhibition of parasite motility at 100 nM measured after 48 hrs by microscopic method; format: functional, organism-based
In short: (§2)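 Adult males (Egyptian isolate for S. haematobium, hamster-derived; Philippine isolate for S. japonicum, mouse-derived), about 5 per well in Basch 169 medium with antibiotics and 4% FBS, acclimated overnight at 37°C, 5% CO2. Compound added at 100 nM final in DMSO. Shape, density and motility scored by microscope with constrained descriptors at 5, 24, 48 and 72 h. Triplicate, sometimes duplicate.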

Schistosoma mansoni [3] = test: Antischistosomal activity against juvenile stage of Schistosoma mansoni assessed as parasite death at 1.25 to 10 uM measured after 72 hrs by PI staining based analysis; format: functional, organism-based; conditions: dose 1.25-10 µM
In short: (§3)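 Juvenile worms, 20–25 per well, exposed to 10–0.156 µM for 72 h at 37°C, 5% CO2. Controls were 1.25% DMSO, and PZQ and AUR at 15 µM. Motility and phenotype were scored on an adapted WHO-TDR 0–4 scale. Viability was measured by 15 min staining with 2 µg/ml propidium iodide, imaged, and reported as the percentage of PI-positive worms per well.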

TK6 [4] = test: Induction of cell cycle arrest in human TK6 cells assessed as accumulation of cells at G2/M phase at 2 to 4 uM; format: toxicity, cell-based; conditions: tk6, 4 µM, dose 2-4 µM
Schistosoma mansoni [5] = test: Antischistosomal activity against juvenile stage of Schistosoma mansoni assessed as increased granularity with reduced movement at 0.156 uM measured after 72 hrs by PI staining based analysis; format: functional, organism-based; in short: as §3
[6] = Drug uptake in cytoplasm of human TK6 cells by fluorescence based analysis; format: ADME, subcellular
In short: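 Compound autofluorescence was recorded alongside γH2AX and p53 during imaging flow cytometry of TK6 cells treated for 24 h at 0.5–4 µM and fixed with lysis solution.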

Schistosoma mansoni [7] = test: Antischistosomal activity against adult stage of Schistosoma mansoni assessed as cessation of worm motility at 6.25 to 12.5 uM measured after 72 hrs; format: functional, organism-based; conditions: dose 6.25-12.5 µM; in short: as §1
Schistosoma mansoni [8] = test: Antischistosomal activity against Schistosoma mansoni assessed as parasite death at 10 to 50 uM measured after 48 hrs; format: functional, organism-based; conditions: dose 10-50 µM
In short: (§4)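 Miracidia hatched from eggs by light exposure in artificial river water, then washed in CBSS. Set up in CBSS with compound, usually 0.5, 2, 5, 10 and 50 µM, in duplicate, with 1% DMSO as negative control. After 48 h at 26°C, dead, fully transformed and partially transformed larvae were counted.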

Schistosoma mansoni [9] = test: Antischistosomal activity against adult stage of Schistosoma mansoni assessed as inhibition of oviposition at 0.0095 to 10 uM measured after 72 hrs; format: functional, organism-based; conditions: dose 0.0095-10 µM; in short: as §1
TK6 [10] = test: Cytotoxicity against human TK6 cells assessed as increase in mitotic arrest at 4 uM measured after 24 hrs; format: toxicity, cell-based; conditions: tk6, 24 h
Schistosoma mansoni [11] = test: Antischistosomal activity against Schistosoma mansoni assessed as inhibition of miracidial to sporocyst transformation measured after 48 hrs; format: functional, organism-based; conditions: dose 0.5-5 µM, DDE = dose-dependent effect; in short: as §4
Schistosoma mansoni [12] = test: Antischistosomal activity against adult stage of Schistosoma mansoni assessed as cessation of worm motility at 0.0095 to 10 uM measured after 72 hrs; format: functional, organism-based; conditions: dose 0.0095-10 µM; in short: as §1
[13] = Genotoxicity against human TK6 cells assessed as induction of DNA damage by measuring nuclear p53 content at 0.5 to 4 uM measured after 24 hrs; format: toxicity, cell-based; conditions: tk6, 24 h, dose 0.5-4 µM
In short: (§5)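 TK6 cells, about 2×10^5/ml in RPMI with 10% horse serum, treated 24 h without recovery at 0.5, 2 and 4 µM. Controls were 1% DMSO, MMS 45.4 µM and carbendazim 8.4 µM. Cells were fixed, permeabilized and stained for γH2AX, p53 and DRAQ5, then imaged by flow cytometry. Micronuclei were scored by neural network as %MNi in mononucleated cells. Biomarkers were expressed as fold change, with 1.5-fold as cut-off. Three experiments.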

[14] = Genotoxicity against human TK6 cells assessed as […] in micronuclei formation at 4 uM measured after 24 hrs; format: toxicity, cell-based; conditions: tk6, 24 h; in short: as §5
[15] = Genotoxicity against human TK6 cells assessed as induction of DNA damage by measuring gammaH2AX level at 0.5 to 4 uM measured after 24 hrs; format: toxicity, cell-based; conditions: tk6, 24 h, dose 0.5-4 µM; in short: as §5
[16] = Genotoxicity against human TK6 cells assessed as […] in micronuclei formation at 0.5 to 2 uM measured after 24 hrs; format: toxicity, cell-based; conditions: tk6, 24 h, dose 0.5-2 µM; in short: as §5
Schistosoma haematobium = test: Antischistosomal activity against Schistosoma haematobium assessed as inhibition of parasite movement at 100 nM measured after 24 to 72 hrs by microscopic method; format: functional, organism-based; conditions: time 24-72 hrs; in short: as §2
Schistosoma mansoni [17] = test: Antischistosomal activity against Schistosoma mansoni Puerto-Rican schistosomula assessed as inhibition of parasite motility at 50 uM measured after 72 hrs; format: functional, organism-based
In short: (§6)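 Mechanically transformed schistosomula, 120 per well, incubated with compound at 37°C, 5% CO2 for 72 h, at single concentrations (10, 50 µM) or two-fold titrations (0.313–10 µM). Controls were auranofin 10 µM and 0.625% DMSO. Motility and phenotype were scored by automated high-content imaging, and EC50 was taken from two or three replicate titrations.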

Schistosoma mansoni [18] = test: Antischistosomal activity against adult stage of Schistosoma mansoni assessed as cessation of worm motility at 3.15 uM measured after 72 hrs; format: functional; in short: as §1
Schistosoma mansoni [19] = test: Antischistosomal activity against adult stage of Schistosoma mansoni assessed as absence of body/gut movement, plate detachment and severe damage to the tegument at 25 to 50 uM measured after 72 hrs; format: functional, organism-based; conditions: dose 25-50 µM; in short: as §1
Schistosoma mansoni [20] = test: Antischistosomal activity against adult stage of Schistosoma mansoni assessed as inhibition of in vitro laid eggs production at 12.5 uM measured after 72 hrs; format: functional, organism-based; in short: as §1
[21] = Selectivity index, ratio of CC50 for human HepG2 cells measured after 72 hrs to EC50 for antischistosomal activity against Schistosoma mansoni Puerto-Rican schistosomula measured after 72 hrs; format: toxicity; conditions: read-out: Ratio CC50/EC50
Schistosoma mansoni [22] = test: Antischistosomal activity against adult stage of Schistosoma mansoni assessed as inhibition of parasite motility measured after 72 hrs; format: functional, organism-based; in short: as §1
Schistosoma mansoni [23] = test: Antischistosomal activity against Schistosoma mansoni Puerto-Rican schistosomula assessed as phenotypic changes measured after 72 hrs; format: functional, organism-based; in short: as §6
[24] = Selectivity index, ratio of CC50 for human HepG2 cells measured after 72 hrs to EC50 for antischistosomal activity against adult stage of Schistosoma mansoni measured after 72 hrs; format: toxicity; conditions: read-out: Ratio CC50/EC50
[25] = Cytotoxicity against human HepG2 cells assessed as reduction in cell viability incubated for 72 hrs by MTT assay; format: toxicity, cell-based
Schistosoma mansoni [26] = test: Antischistosomal activity against Schistosoma mansoni Puerto-Rican schistosomula assessed as inhibition of parasite motility measured after 72 hrs; format: functional, organism-based; in short: as §6
[27] = Cytotoxicity against human HepG2 cells assessed as reduction in cell viability incubated for 24 hrs by MTT assay; format: toxicity, cell-based
In short: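 HepG2 seeded at 2×10^4 cells/well, then after 24 h exposed to 1–200 µM (seven concentrations) for 24 h at 37°C. Controls were 1.25% DMSO and 1% Triton X-100. MTT absorbance was read at 570 nm. Triplicates in three experiments; CC50 by non-linear regression of normalized log-dose curves.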

Schistosoma japonicum [28] = test: Antischistosomal activity against adult stage of Schistosoma japonicum assessed as inhibition of parasite motility at 100 nM measured after 24 to 72 hrs by microscopic method; format: functional, organism-based; conditions: time 24-72 hrs; in short: as §2
Schistosoma japonicum [29] = test: Antischistosomal activity against adult stage of Schistosoma japonicum assessed as parasite death at 100 nM measured after 72 hrs by microscopic method; format: functional, organism-based; in short: as §2

Compound: O=[N+]([O-])c1ccc2nc(Nc3cc(F)cc(C(F)(F)F)c3)c(Nc3cc(F)cc(C(F)(F)F)c3)nc2c1
- Activity (Schistosoma mansoni [1]): Active

Compound: O=[N+]([O-])c1ccc2nc(Nc3ccc(Cl)c(Cl)c3)c(Nc3ccc(Cl)c(Cl)c3)nc2c1
- Activity (Schistosoma japonicum [2]): Active
- Activity (Schistosoma mansoni [3]): Active
- Activity (TK6 [4]): Toxic
- Activity (Schistosoma mansoni [5]): Active
- Drug uptake [6]: Active
- Activity (Schistosoma mansoni [7]): Active
- Activity (Schistosoma mansoni [8]): Active
- Activity (Schistosoma mansoni [9]): Active
- Activity (TK6 [10]): Toxic
- Activity (Schistosoma mansoni [11]): Dde
- Activity (Schistosoma mansoni [12]): Active
- Activity [13]: Non-Toxic
- Activity [14]: Toxic
- Activity [15]: Non-Toxic
- Activity (Schistosoma mansoni [1]): Active
- Activity [16]: Non-Toxic

Compound: O=[N+]([O-])c1ccc2nc(Nc3ccc(Cl)cc3)c(Nc3ccc(Cl)cc3)nc2c1
- Activity (Schistosoma japonicum [2]): Active

Compound: Cc1ccc(Nc2nc3ccccc3nc2Nc2ccc(C)c(C)c2)cc1C
- Activity (Schistosoma mansoni [7]): Active

Compound: O=[N+]([O-])c1ccc2nc(Nc3cccc(C(F)(F)F)c3)c(Nc3cccc(C(F)(F)F)c3)nc2c1
- Activity (Schistosoma japonicum [2]): Active
- Activity (Schistosoma haematobium): Active

Compound: Clc1ccc(Nc2nc3ccc(N4CCCC4)cc3nc2Nc2ccc(Cl)c(Cl)c2)cc1Cl
- Activity (Schistosoma mansoni [17]): Active

Compound: FC(F)(F)c1cccc(Nc2nc3ccccc3nc2Nc2cccc(C(F)(F)F)c2)c1
- Activity (Schistosoma mansoni [7]): Active
- Activity (Schistosoma mansoni [18]): 100%

Compound: O=[N+]([O-])c1ccc2nc(Nc3cccc(Cl)c3)c(Nc3cccc(Cl)c3)nc2c1
- Activity (Schistosoma japonicum [2]): Active

Compound: c1ccc(/N=c2\sc3ccccc3s\c2=N\c2ccccc2)cc1
- Activity (Schistosoma mansoni [19]): Active
- Activity (Schistosoma mansoni [20]): Active

Compound: O=C(C1CCCCC1)N1CC(=O)N2CCc3ccccc3C2C1 (stereo not drawn)
- Activity (Schistosoma mansoni [9]): Active
- Activity (Schistosoma mansoni [12]): Active
- Activity (Schistosoma mansoni [1]): Active

Compound: COC(=O)c1ccc(Nc2nc3ccc([N+](=O)[O-])cc3nc2Nc2ccc(C(=O)OC)cc2)cc1
- Activity (Schistosoma mansoni [7]): Active

Compound: Brc1ccc(Nc2nc3ccccc3nc2Nc2ccc(Br)cc2)cc1
- selectivity ratio at 72 h [21]: 1.9
- EC50 (Schistosoma mansoni [22]): 0.162 µM
- EC50 (Schistosoma mansoni [23]): 3.67 µM
- selectivity ratio at 72 h [24]: 28.6
- CC50 at 72 h [25]: 4.64 µM
- EC50 (Schistosoma mansoni [26]): 1.21 µM
- CC50 at 24 h [27]: 7.12 µM

Compound: O=[N+]([O-])c1ccc2nc(Nc3ccc(C(F)(F)F)cc3)c(Nc3ccc(C(F)(F)F)cc3)nc2c1
- Activity (Schistosoma haematobium): Active
- Activity (Schistosoma japonicum [28]): Active
- Activity (Schistosoma japonicum [29]): Active

Compound: Cc1cccc(Nc2nc3ccc([N+](=O)[O-])cc3nc2Nc2cccc(C)c2)c1
- Activity (Schistosoma mansoni [7]): Active

Compound: O=[N+]([O-])c1ccc2nc(Nc3ccccc3)c(Nc3ccccc3)nc2c1
- Activity (Schistosoma mansoni [7]): Active
- Activity (Schistosoma mansoni [18]): 100%

Compound: O=[N+]([O-])c1ccc2nc(Nc3cc(C(F)(F)F)ccc3F)c(Nc3cc(C(F)(F)F)ccc3F)nc2c1
- Activity (Schistosoma haematobium): Active
- Activity (Schistosoma japonicum [28]): Active
- Activity (Schistosoma japonicum [29]): Active
- Activity (Schistosoma mansoni [1]): Active
